Experimental data taken from ChEMBL document CHEMBL4480426, “Novel multi-target directed ligands based on annelated xanthine scaffold with aromatic substituents acting on adenosine receptor and monoamine oxidase B. Synthesis, in vitro and in silico studies” (Bioorg Med Chem, 2019).

Tests used:
Adenosine receptor A2a = Adenosine receptor A2a (Homo sapiens, UniProt P29274); assay: Displacement of [3H]MSX2 from recombinant human adenosine A2a receptor expressed in HEK293 cells; format: cell-based
HepG2 = assay: Hepatotoxicity against human HepG2 cells assessed as reduction in cell viability at 0.5 to 1 uM measured after 72 hrs by CellTiter96 Aqueous non-radioactive cell proliferation assay; format: toxicity, cell-based; settings: hepg2, 72 h
How it was run: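 HepG2 cells seeded at 1.5×10^4 cells/well in MEM with 4.5 g/L glucose and 10% FBS, grown 24 h at 37 °C, 5% CO2. Compounds diluted in the same medium and applied for 72 h. CellTiter 96 AQueous reagent then added for 2 h, absorbance read at 490 nm. One-way ANOVA with Bonferroni post test.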

[1] = biological target: T1, Adenosine receptor A3 (Homo sapiens) (UniProt P0DMS8); assay: Displacement of [3H]PSB11 from recombinant human adenosine A3 receptor expressed in CHO cells at 1 uM relative to control; format: cell-based
T1 sequence (whole entry): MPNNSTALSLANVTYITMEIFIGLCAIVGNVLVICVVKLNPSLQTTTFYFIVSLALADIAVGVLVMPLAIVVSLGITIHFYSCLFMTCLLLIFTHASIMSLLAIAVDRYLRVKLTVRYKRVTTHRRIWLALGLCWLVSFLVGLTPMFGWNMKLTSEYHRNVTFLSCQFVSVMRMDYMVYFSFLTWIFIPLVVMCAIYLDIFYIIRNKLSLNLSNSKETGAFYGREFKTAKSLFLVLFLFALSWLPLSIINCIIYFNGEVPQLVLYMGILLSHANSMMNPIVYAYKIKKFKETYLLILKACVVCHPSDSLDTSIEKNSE
How it was run: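 Purchased membranes of CHO cells expressing human A1 ([3H]CCPA) or human A3 ([3H]PSB-11). A single high compound concentration is screened first; for potent compounds, full inhibition curves spanning 3 orders of magnitude. At least three independent experiments.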

[2] = Solubility of the compound in MEM media at 10 to 100 uM; format: physicochemical
Adenosine receptor A2b = biological target: T2, Adenosine receptor A2b (Homo sapiens, UniProt P29275); assay: Displacement of [3H]PSB603 from recombinant human adenosine A2b receptor expressed in HEK293 cells; format: cell-based
T2 sequence (P29275 whole entry): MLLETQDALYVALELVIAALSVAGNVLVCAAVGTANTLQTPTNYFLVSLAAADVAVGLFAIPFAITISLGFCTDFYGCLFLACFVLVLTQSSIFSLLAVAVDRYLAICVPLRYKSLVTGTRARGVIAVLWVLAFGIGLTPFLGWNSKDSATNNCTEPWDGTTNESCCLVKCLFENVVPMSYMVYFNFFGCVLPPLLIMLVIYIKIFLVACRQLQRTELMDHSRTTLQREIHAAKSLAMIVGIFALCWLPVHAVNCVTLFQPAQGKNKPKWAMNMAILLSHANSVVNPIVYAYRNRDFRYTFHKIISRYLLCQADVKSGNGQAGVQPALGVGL

[3] = biological target: T3, Amine oxidase [flavin-containing] A (Homo sapiens, UniProt P21397); assay: Inhibition of recombinant human MAOA expressed in baculovirus infected BTI insect cells at 1 to 100 uM using p-tyramine as substrate preincubated for 30 mins followed by substrate addition and measured over 45 mins by horseradish peroxidase-Amplex Red-coupled fluorometric assay relative to control; settings: 0.75 h
T3 sequence (P21397 whole entry): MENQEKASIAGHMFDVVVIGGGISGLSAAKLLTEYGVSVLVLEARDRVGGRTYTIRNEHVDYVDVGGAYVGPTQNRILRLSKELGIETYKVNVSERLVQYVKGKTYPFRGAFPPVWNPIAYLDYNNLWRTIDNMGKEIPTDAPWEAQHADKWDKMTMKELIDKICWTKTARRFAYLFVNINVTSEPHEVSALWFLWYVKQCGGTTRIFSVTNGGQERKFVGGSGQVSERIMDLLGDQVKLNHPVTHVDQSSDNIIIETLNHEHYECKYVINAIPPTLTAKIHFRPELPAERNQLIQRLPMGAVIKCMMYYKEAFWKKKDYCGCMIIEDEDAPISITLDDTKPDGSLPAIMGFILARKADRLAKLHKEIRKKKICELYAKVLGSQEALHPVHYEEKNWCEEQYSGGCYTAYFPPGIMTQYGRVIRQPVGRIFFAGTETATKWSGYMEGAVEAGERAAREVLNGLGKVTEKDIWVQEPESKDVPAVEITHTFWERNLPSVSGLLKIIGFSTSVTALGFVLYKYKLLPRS
How it was run: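 Human recombinant MAO-A or MAO-B enzyme. Activity detected fluorometrically with the Amplex Red monoamine oxidase assay.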

[4] = biological target: T4, Adenosine receptor A2b (Homo sapiens) (UniProt P29275); assay: Displacement of [3H]PSB603 from recombinant human adenosine A2b receptor expressed in HEK293 cells at 1 uM relative to control; format: cell-based
T4 sequence (whole entry): T2 sequence (P29275 whole entry)
How it was run: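 Purchased membranes of HEK cells expressing human A2A ([3H]MSX-2) or human A2B ([3H]PSB-603). A single high compound concentration is screened first; for potent compounds, full inhibition curves spanning 3 orders of magnitude. At least three independent experiments.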

Sequence of Adenosine receptor A2a (P29274 whole entry): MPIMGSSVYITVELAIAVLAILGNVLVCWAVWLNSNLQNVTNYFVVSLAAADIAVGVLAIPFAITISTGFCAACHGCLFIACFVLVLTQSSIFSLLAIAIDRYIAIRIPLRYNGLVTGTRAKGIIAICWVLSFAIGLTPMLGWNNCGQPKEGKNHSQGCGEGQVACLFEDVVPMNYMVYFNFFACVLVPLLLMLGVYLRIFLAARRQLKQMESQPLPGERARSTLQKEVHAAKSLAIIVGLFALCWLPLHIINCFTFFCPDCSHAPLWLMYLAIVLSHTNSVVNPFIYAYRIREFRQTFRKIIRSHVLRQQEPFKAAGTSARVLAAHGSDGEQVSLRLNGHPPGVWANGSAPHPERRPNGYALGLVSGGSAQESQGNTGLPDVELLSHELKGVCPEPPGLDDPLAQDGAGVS

Ki (Adenosine receptor A2a): > 1000 nM
inhibition [1]: 26%
solubility [2]: Insoluble
Ki (Adenosine receptor A2b): > 1000 nM
inhibition (INH) [3]: 5%
inhibition [4]: 40%
Structure (SMILES): Cn1c(=O)c2c(nc3n2CCCCN3Cc2ccc(Cl)c(Cl)c2)n(C)c1=O
Activity (HepG2): Toxic
